ChEMBL document CHEMBL1125170, “A novel series of selective leukotriene antagonists: exploration and optimization of the acidic region in 1,6-disubstituted indoles and indazoles” (1990)
Where “and” joins values, the source holds several entries; their conditions need not be identical. Equal values may be shown once.

What was measured:
Cavia porcellus [1] = species: Cavia porcellus; test: In vitro antagonism of 8 nM of peptidoleukotriene (LTE4) induced contraction of guinea pig tracheal spirals at 100 X E-7M concentration; type: functional, Trachea
In short: (§1)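 Guinea pig tracheal spirals held at 37 °C in modified Krebs' (mM: NaCl 119, KCl 4.6, CaCl2 1.8, MgCl2 0.5, NaHCO3 24.9, NaH2PO4 1.0, glucose 11.1) plus indomethacin 5 μM, resting tension 2 g, isometric recording. After reproducible 8 nM LTE4 responses, compound added for 10 min, then rechallenged. % inhibition is adjusted for the paired vehicle tissue. At least four spirals, paired t test.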

Cavia porcellus [2] = species: Cavia porcellus; test: In vitro antagonism of 8 nM of peptidoleukotriene (LTE4) induced contraction of guinea pig tracheal spirals at 1 X E-7M concentration; type: functional, Trachea; in short: as §1
Cavia porcellus [3] = species: Cavia porcellus; test: Dissociation constant KB = [antagonist]/(dose ratio -1). KB determined in guinea pig tracheal spirals with LTE4 as agonist.; type: functional, Trachea
In short: (§2)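 Isolated guinea pig tracheal strips in Krebs' buffer with indomethacin (5 μM), 37 °C, 95% O2/5% CO2, resting tension 2 g. Carbachol (30 μM) sets the maximum. Antagonist incubated 30 min, then cumulative LTE4 concentration–response curves in log increments, one curve per tissue. EC50 by linear regression, paired vehicle controls. KB = [antagonist]/(DR − 1) (Furchgott).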

Cavia porcellus [4] = species: Cavia porcellus; test: In vitro antagonism of 8 nM of peptidoleukotriene (LTE4) induced contraction of guinea pig tracheal spirals at 10 X E-7M concentration; type: functional, Trachea; in short: as §1
Cavia porcellus [5] = species: Cavia porcellus; test: In vitro antagonism of 8 nM of peptidoleukotriene (LTE4) induced contraction of guinea pig tracheal spirals at 33 X E-7M concentration; type: functional, Trachea; in short: as §1
[6] = target: T1, Cysteinyl leukotriene receptor 1 (Cavia porcellus) (UniProt Q2NNR5); test: Dissociation constant KB = [antagonist]/(dose ratio -1).KB determined in guinea pig tracheal spirals with LTE4 as agonist; type: functional, tissue-based; conditions: Trachea; in short: as §2
T1 sequence (whole entry): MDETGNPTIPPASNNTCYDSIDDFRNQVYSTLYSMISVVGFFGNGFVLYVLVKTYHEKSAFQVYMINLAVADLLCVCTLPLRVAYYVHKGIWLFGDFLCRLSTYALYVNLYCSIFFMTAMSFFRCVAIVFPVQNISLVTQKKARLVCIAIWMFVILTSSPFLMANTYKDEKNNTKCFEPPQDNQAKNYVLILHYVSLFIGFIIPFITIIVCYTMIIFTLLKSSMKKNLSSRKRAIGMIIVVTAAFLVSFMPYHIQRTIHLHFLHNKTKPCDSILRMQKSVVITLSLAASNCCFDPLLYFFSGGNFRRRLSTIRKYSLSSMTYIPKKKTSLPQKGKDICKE

Cavia porcellus [7] = species: Cavia porcellus; test: In vitro antagonism of 8 nM of peptidoleukotriene (LTE4) induced contraction of guinea pig tracheal spirals at 3.3 X E-7M concentration; type: functional, Trachea; in short: as §1
Cavia porcellus [8] = species: Cavia porcellus; test: In vitro antagonism of 8 nM of peptidoleukotriene (LTE4) induced contraction of guinea pig tracheal spirals at 0.033 X E-7M concentration; type: functional, Trachea; in short: as §1

CCCCC(CC)C(=O)Nc1ccc2ccn(Cc3cccc(C(=O)O)c3OC)c2c1 (stereo not drawn)
Antagonism (Cavia porcellus [1]): 38%

CCCCC(CC)C(=O)Nc1ccc2ccn(Cc3c(OC)cc(C(=O)NS(=O)(=O)c4ccccc4)cc3OC)c2c1 (stereo not drawn)
Antagonism (Cavia porcellus [2]): 72% | pKB (Cavia porcellus [3]): 8

CCCCC(CC)C(=O)Nc1ccc2ccn(Cc3ccc(S(=O)(=O)NC(=O)c4ccccc4)cc3)c2c1 (stereo not drawn)
Antagonism (Cavia porcellus [1]): 37%

COc1cc(C(=O)NS(=O)(=O)c2ccc3ccccc3c2)ccc1Cn1ccc2ccc(NC(=O)CC3CCCC3)cc21
pKB (Cavia porcellus [3]): 8.3

CCCCC(CC)C(=O)Nc1ccc2ccn(Cc3ccc(C(=O)NS(=O)(=O)C(C)C)cc3OC)c2c1 (stereo not drawn)
Antagonism (Cavia porcellus [4]): 47%

CCCCC(CC)C(=O)Nc1ccc2ccn(Cc3ccc(C(=O)NCC(=O)O)cc3OC)c2c1 (stereo not drawn)
Antagonism (Cavia porcellus [1]): 43%

CCCCC(CC)C(=O)Nc1ccc2ccn(Cc3ccc(C(=O)NS(=O)(=O)Cc4ccccc4)cc3OC)c2c1 (stereo not drawn)
Antagonism (Cavia porcellus [1]): 89%

CCCCC(CC)C(=O)Nc1ccc2ccn(Cc3ccc(C(=O)CS(=O)(=O)c4ccccc4)cc3OC)c2c1 (stereo not drawn)
Antagonism (Cavia porcellus [4]): 59%

CCCCOc1cc(C(=O)O)ccc1Cn1ccc2ccc(NC(=O)C(CC)CCCC)cc21 (stereo not drawn)
Antagonism (Cavia porcellus [5]): 44% | Antagonism (Cavia porcellus [1]): 83%

CCCCC(CC)C(=O)Nc1ccc2ccn(Cc3cccc(C(=O)O)c3)c2c1 (stereo not drawn)
Antagonism (Cavia porcellus [1]): 31%

CCCCC(CC)C(=O)Nc1ccc2ccn(Cc3ccc(C(=O)C(C#N)S(=O)(=O)c4ccccc4)cc3OC)c2c1 (stereo not drawn)
Antagonism (Cavia porcellus [2]): 73% | pKB (Cavia porcellus [3]): 8.1

CCCCC(CC)C(=O)Nc1ccc2ccn(Cc3ccc(C(=O)NS(=O)(=O)c4ccc(Cl)cc4)cc3OC)c2c1 (stereo not drawn)
pKB (Cavia porcellus [3]): 7.8

CCCCC(CC)C(=O)Nc1ccc2ccn(Cc3ccc(C(=O)O)cc3)c2c1 (stereo not drawn)
Antagonism (Cavia porcellus [1]): 44%

CCCCC(CC)C(=O)Nc1ccc2ccn(Cc3ccc(C(=O)NS(=O)(=O)c4ccccc4)c(OC)c3)c2c1 (stereo not drawn)
Antagonism (Cavia porcellus [2]): 52%

CCCCC(CC)C(=O)Nc1ccc2ccn(Cc3ccc(-c4nn[nH]n4)cc3OC)c2c1 (stereo not drawn)
pKB [6]: 6.6 | Antagonism (Cavia porcellus [4]): 50% | Antagonism (Cavia porcellus [7]): 31%

COc1ccc(OC)c(S(=O)(=O)NC(=O)c2ccc(Cn3ccc4ccc(NC(=O)CC5CCCC5)cc43)c(OC)c2)c1
pKB (Cavia porcellus [3]): 9.1

COc1cc(C(=O)O)ccc1Cn1ccc2ccc(NC(=O)CC3CCCC3)cc21
Antagonism (Cavia porcellus [2]): 34%

CCCCC(CC)C(=O)Nc1ccc2ccn(Cc3ccc(C(=O)NS(=O)(=O)c4ccc([N+](=O)[O-])cc4)cc3OC)c2c1 (stereo not drawn)
pKB (Cavia porcellus [3]): 7.7

COc1cc(-c2nn[nH]n2)ccc1Cn1ccc2ccc(NC(=O)OC3CCCC3)cc21
Antagonism (Cavia porcellus [4]): 62% | pKB (Cavia porcellus [3]): 7.6

COc1cc(C(=O)NS(=O)(=O)c2cccs2)ccc1Cn1ccc2ccc(NC(=O)CC3CCCC3)cc21
pKB (Cavia porcellus [3]): 9.6

CCCCC(CC)C(=O)Nc1ccc2ccn(Cc3ccc(C(=O)O)cc3OCCCc3nnn[nH]3)c2c1 (stereo not drawn)
Antagonism (Cavia porcellus [4]): 32%

COc1cc(C(=O)N(C)S(=O)(=O)c2ccccc2)ccc1Cn1ccc2ccc(NC(=O)CC3CCCC3)cc21
Antagonism (Cavia porcellus [2]): 42%

CCCCC(CC)C(=O)Nc1ccc2ccn(Cc3ccc(C(=O)NS(=O)(=O)c4ccccc4C)cc3OC)c2c1 (stereo not drawn)
pKB (Cavia porcellus [3]): 8.9

CCCCC(CC)C(=O)Nc1ccc2ccn(Cc3ccc(C(=O)NS(C)(=O)=O)cc3OC)c2c1 (stereo not drawn)
Antagonism (Cavia porcellus [4]): 100% and 60%

COc1cc(C(=O)NS(=O)(=O)c2ccccc2Cl)ccc1Cn1ccc2ccc(NC(=O)CC3CCCC3)cc21
pKB (Cavia porcellus [3]): 9.8

COc1cc(C(=O)NS(=O)(=O)c2ccccc2N)ccc1Cn1ccc2ccc(NC(=O)CC3CCCC3)cc21
pKB (Cavia porcellus [3]): 9.9

CCCCC(CC)C(=O)Nc1ccc2ccn(Cc3ccc(OC)c(C(=O)O)c3)c2c1 (stereo not drawn)
Antagonism (Cavia porcellus [1]): 28%

CCCCOC(=O)Nc1ccc2cnn(Cc3ccc(-c4nn[nH]n4)cc3OC)c2c1
Antagonism (Cavia porcellus [7]): 55% | pKB (Cavia porcellus [3]): 7.1

COc1cc(-c2nn[nH]n2)ccc1Cn1ccc2ccc(NC(=O)CC3CCCC3)cc21
Antagonism (Cavia porcellus [2]): 42% | Antagonism (Cavia porcellus [4]): 100% | Antagonism (Cavia porcellus [7]): 79%

COc1cc(C(=O)NS(=O)(=O)c2ccccc2C)ccc1Cn1ncc2ccc(NC(=O)OC3CCCC3)cc21
pKB (Cavia porcellus [3]): 10.2

CCCCC(CC)C(=O)Nc1ccc2ccn(Cc3ccc(C(=O)NS(=O)(=O)c4ccc(OC)cc4)cc3OC)c2c1 (stereo not drawn)
pKB (Cavia porcellus [3]): 7.4

CCCCC(CC)C(=O)Nc1ccc2ccn(Cc3ccc(C(=O)NS(=O)(=O)c4ccc(F)cc4)cc3OC)c2c1 (stereo not drawn)
pKB (Cavia porcellus [3]): 7.7

COc1cc(C(=O)NS(=O)(=O)c2c(C)cccc2Cl)ccc1Cn1ccc2ccc(NC(=O)CC3CCCC3)cc21
pKB (Cavia porcellus [3]): 8.8

CCCCC(CC)C(=O)Nc1ccc2ccn(Cc3ccc(C(=O)O)c(Br)c3)c2c1 (stereo not drawn)
Antagonism (Cavia porcellus [5]): 33%

CCCCC(CC)C(=O)Nc1ccc2ccn(Cc3ccc(S(=O)(=O)O)cc3)c2c1 (stereo not drawn)
Antagonism (Cavia porcellus [1]): 48%

COc1cc(-c2nn[nH]n2)ccc1Cn1ncc2ccc(NC(=O)OC3CCCC3)cc21
Antagonism (Cavia porcellus [2]): 58% | Antagonism (Cavia porcellus [4]): 100% | pKB (Cavia porcellus [3]): 7.7

CCCCC(CC)C(=O)Nc1ccc2ccn(Cc3ccc(C(=O)Nc4ccccc4C(=O)O)cc3OC)c2c1 (stereo not drawn)
Antagonism (Cavia porcellus [1]): 34%

CCCCC(CC)C(=O)Nc1ccc2ccn(Cc3ccc(C(=O)Nc4nn[nH]n4)cc3OC)c2c1 (stereo not drawn)
Antagonism (Cavia porcellus [1]): 62% | Antagonism (Cavia porcellus [4]): 20%

CCCCC(CC)C(=O)Nc1ccc2ccn(Cc3ccc(C(=O)O)cc3Cl)c2c1 (stereo not drawn)
Antagonism (Cavia porcellus [1]): 44%

COc1cc(C(=O)NS(=O)(=O)c2ccccc2OC)ccc1Cn1ccc2ccc(NC(=O)CC3CCCC3)cc21
pKB (Cavia porcellus [3]): 9.7

CCCCC(CC)C(=O)Nc1ccc2ccn(Cc3c(OC)cc(C(=O)O)cc3OC)c2c1 (stereo not drawn)
Antagonism (Cavia porcellus [4]): 63%

CCCCCC(=O)Nc1ccc2ccn(Cc3ccc(-c4nn[nH]n4)cc3OC)c2c1
Antagonism (Cavia porcellus [5]): 86% | Antagonism (Cavia porcellus [4]): 32%

CCCCC(CC)C(=O)Nc1ccc2ccn(Cc3ccc(C(=O)NS(=O)(=O)c4ccc(C)cc4)cc3OC)c2c1 (stereo not drawn)
pKB (Cavia porcellus [3]): 8.4

COc1cc(C(=O)NS(=O)(=O)c2cc(C)ccc2C)ccc1Cn1ccc2ccc(NC(=O)CC3CCCC3)cc21
pKB (Cavia porcellus [3]): 8.4

CCCCC(CC)C(=O)Nc1ccc2ccn(Cc3ccc(C(=O)O)cc3C)c2c1 (stereo not drawn)
Antagonism (Cavia porcellus [5]): 21% | Antagonism (Cavia porcellus [1]): 91%

CCCCC(CC)C(=O)Nc1ccc2ccn(Cc3ccc(C(=O)O)cc3OCCCC#N)c2c1 (stereo not drawn)
Antagonism (Cavia porcellus [5]): 33% | Antagonism (Cavia porcellus [1]): 84%

CCCCC(CC)C(=O)Nc1ccc2ccn(Cc3ccc(C(=O)N[S+]([O-])c4ccccc4)cc3OC)c2c1 (stereo not drawn)
Antagonism (Cavia porcellus [5]): 34%

CCCCOC(=O)Nc1ccc2ccn(Cc3ccc(-c4nn[nH]n4)cc3OC)c2c1
Antagonism (Cavia porcellus [4]): 68% | pKB (Cavia porcellus [3]): 7.2

CCCCC(CC)C(=O)Nc1ccc2ccn(Cc3ccc(/C=C/C(=O)O)cc3OC)c2c1 (stereo not drawn)
Antagonism (Cavia porcellus [1]): 31%

CCCCC(CC)C(=O)Nc1ccc2ccn(Cc3ccc(C(=O)O)cc3F)c2c1 (stereo not drawn)
Antagonism (Cavia porcellus [1]): 86%

CCCCC(CC)C(=O)Nc1ccc2ccn(Cc3ccc(C(=O)NS(=O)(=O)c4ccccc4)cc3)c2c1 (stereo not drawn)
Antagonism (Cavia porcellus [2]): 42% | pKB (Cavia porcellus [3]): 6.8

CCC(C(=O)Nc1ccc2cnn(Cc3ccc(C(=O)NS(=O)(=O)c4ccccc4)cc3OC)c2c1)c1ccccc1 (stereo not drawn)
Antagonism (Cavia porcellus [8]): 43%

CCCCC(CC)C(=O)Nc1ccc2cnn(Cc3ccc(-c4nn[nH]n4)cc3OC)c2c1 (stereo not drawn)
Antagonism (Cavia porcellus [4]): 100% | pKB (Cavia porcellus [3]): 7.1

COc1cc(C(=O)NS(=O)(=O)c2ccccn2)ccc1Cn1ccc2ccc(NC(=O)CC3CCCC3)cc21
pKB (Cavia porcellus [3]): 8.9

CCCCC(CC)C(=O)Nc1ccc2ccn(Cc3ccc(C(=O)O)cc3OC)c2c1 (stereo not drawn)
Antagonism (Cavia porcellus [5]): 100% | pKB [6]: 6.6 | Antagonism (Cavia porcellus [4]): 59%

CCCCC(CC)C(=O)Nc1ccc2ccn(Cc3ccc(C(=O)NO)cc3OC)c2c1 (stereo not drawn)
Antagonism (Cavia porcellus [1]): 38%

COc1cc(C(=O)NS(=O)(=O)c2ccccc2C)ccc1Cn1ncc2ccc(NC(=O)CC3CCCC3)cc21
pKB (Cavia porcellus [3]): 10.9

CCCCC(CC)C(=O)Nc1ccc2ccn(Cc3ccc(C(=O)O)c(OC)c3)c2c1 (stereo not drawn)
Antagonism (Cavia porcellus [4]): 15%
